Test results reported in ChEMBL document CHEMBL1130378, “Cephalosporin 3'-phloroglucide esters and 7-(phloroglucidamido) cephalosporins as novel antibacterial agents” (1997).
Converted amounts (≈) assume the structure as drawn.

How the values were obtained:
Assay type in all cases: functional
[1] = test system: Pseudomonas aeruginosa; assay: Minimum inhibitory concentration for prevention of visible growth of Pseudomonas aeruginosa (1101-75 strain)
Procedure, shortened: (§1)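 Agar dilution: organisms deposited onto antibiotic-containing agar plates with a Steers-type replicator. MIC taken as the lowest concentration preventing visible growth, given as the mean of duplicate determinations.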

[2] = test system: Pseudomonas aeruginosa; assay: Minimum inhibitory concentration for prevention of visible growth of Pseudomonas aeruginosa (18S-H strain); procedure, shortened: as §1
[3] = test system: Staphylococcus aureus; assay: Minimum inhibitory concentration for prevention of visible growth of Staphylococcus aureus (95 strain); procedure, shortened: as §1
[4] = test system: Staphylococcus aureus; assay: Minimum inhibitory concentration for prevention of visible growth of Staphylococcus aureus (FDA 209P strain); procedure, shortened: as §1
[5] = test system: Candida albicans; assay: Minimum inhibitory concentration for prevention of visible growth of Candida albicans; procedure, shortened: as §1
[6] = target: Beta-lactamase (Pseudomonas aeruginosa (strain ATCC 15692 / PAO1 / 1C / PRS 101 / LMG12228)) (UniProt P24735); assay: Minimum protective concentration against beta-lactamase Pseudomonas aeruginosa (18S-H strain)
Procedure, shortened: (§2)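 MPC is the lowest β-lactam concentration that protects the indicator from hydrolysis within 40 min under standard conditions. Compound stability was checked without enzyme in phosphate buffer pH 6.5 at 37 °C.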

[7] = target: Beta-lactamase (Staphylococcus aureus) (UniProt P00807); assay: Minimum protective concentration against beta-lactamase in Staphylococcus aureus (95 strain); procedure, shortened: as §2
Chain of Beta-lactamase (Staphylococcus aureus) (P00807 whole entry): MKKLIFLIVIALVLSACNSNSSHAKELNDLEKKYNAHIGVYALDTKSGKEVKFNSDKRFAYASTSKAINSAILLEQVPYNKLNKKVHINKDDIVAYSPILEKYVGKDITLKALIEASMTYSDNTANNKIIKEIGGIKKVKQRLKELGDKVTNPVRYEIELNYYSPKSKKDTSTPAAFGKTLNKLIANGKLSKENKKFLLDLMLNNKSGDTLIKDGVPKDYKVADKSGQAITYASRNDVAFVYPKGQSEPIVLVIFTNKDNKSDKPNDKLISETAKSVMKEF

Chain of Beta-lactamase (Pseudomonas aeruginosa (strain ATCC 15692 / PAO1 / 1C / PRS 101 / LMG12228)) (P24735 27-397 limits assumed): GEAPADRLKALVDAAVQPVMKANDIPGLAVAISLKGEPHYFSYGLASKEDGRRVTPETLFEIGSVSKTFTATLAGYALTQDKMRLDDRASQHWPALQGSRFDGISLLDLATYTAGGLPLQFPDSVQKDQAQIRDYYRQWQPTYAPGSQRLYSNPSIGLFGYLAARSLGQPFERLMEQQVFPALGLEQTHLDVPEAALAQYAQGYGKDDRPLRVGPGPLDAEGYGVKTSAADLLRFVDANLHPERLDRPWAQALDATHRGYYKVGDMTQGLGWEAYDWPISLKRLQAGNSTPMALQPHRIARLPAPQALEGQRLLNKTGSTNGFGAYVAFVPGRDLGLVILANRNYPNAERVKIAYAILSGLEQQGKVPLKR

Oc1ccccc1Cc1cc(Cl)cc(Cc2ccccc2O)c1O
MIC [1]: 0.07 µg/mL (≈ 0.205 µM) | MIC [2]: 0.18 µg/mL (≈ 0.528 µM) | MIC [3]: 0.58 µg/mL (≈ 1.7 µM) | MIC [4]: 1.2 µg/mL (≈ 3.52 µM) | MIC [5]: 2.06 µg/mL (≈ 6.04 µM)

CC(=O)OCC1=C(C(=O)O)N2C(=O)[C@@H](NC(=O)c3cccc(Cc4cc(Cl)cc(Cc5ccccc5O)c4O)c3O)[C@H]2SC1
MPC [6]: 99.8 µg/mL | MPC [7]: 95.2 µg/mL | MIC [1]: 0.28 µg/mL (≈ 0.438 µM) | MIC [2]: 0.45 µg/mL (≈ 0.704 µM) | MIC [3]: 0.28 µg/mL (≈ 0.438 µM) | MIC [4]: 0.35 µg/mL (≈ 0.548 µM) | MIC [5]: 28.3 µg/mL (≈ 44.3 µM)

CC(=O)OCC1=C(C(=O)O)N2C(=O)[C@@H](NC(=O)c3cccc(C(=O)c4cc(Cl)cc(C(=O)c5ccccc5O)c4O)c3O)[C@H]2SC1
MPC [6]: 93.5 µg/mL | MPC [7]: 88.7 µg/mL | MIC [1]: 0.79 µg/mL (≈ 1.18 µM) | MIC [2]: 0.38 µg/mL (≈ 0.57 µM) | MIC [3]: 0.45 µg/mL (≈ 0.675 µM) | MIC [4]: 0.78 µg/mL (≈ 1.17 µM) | MIC [5]: 14.2 µg/mL (≈ 21.3 µM)

Oc1ccccc1Cc1cccc(Cc2ccccc2O)c1O
MIC [1]: > 145 µg/mL | MIC [2]: > 145 µg/mL | MIC [3]: > 145 µg/mL | MIC [4]: > 145 µg/mL | MIC [5]: > 145 µg/mL

CC(=O)Oc1ccccc1Cc1cc(Cl)cc(Cc2ccccc2OC(C)=O)c1OC(C)=O
MIC [1]: > 145 µg/mL | MIC [2]: > 145 µg/mL | MIC [3]: > 145 µg/mL | MIC [4]: > 145 µg/mL | MIC [5]: > 145 µg/mL

O=C(COc1ccccc1)N[C@@H]1C(=O)N2C(C(=O)O)=C(COC(=O)c3cccc(Cc4cc(Cl)cc(Cc5ccccc5O)c4O)c3O)CS[C@H]12
MPC [6]: 6.74 µg/mL | MPC [7]: 7.08 µg/mL | MIC [1]: 0.98 µg/mL (≈ 1.34 µM) | MIC [2]: 1.24 µg/mL (≈ 1.7 µM) | MIC [3]: 1.2 µg/mL (≈ 1.64 µM) | MIC [4]: 0.41 µg/mL (≈ 0.561 µM) | MIC [5]: 5.86 µg/mL (≈ 8.01 µM)

CNC(=O)c1cccc(C(=O)c2cc(Cl)cc(C(=O)c3ccccc3O)c2O)c1O
MIC [1]: 6.03 µg/mL (≈ 14.2 µM) | MIC [2]: 8.32 µg/mL (≈ 19.5 µM) | MIC [3]: 17.8 µg/mL (≈ 41.7 µM) | MIC [4]: 18.1 µg/mL (≈ 42.6 µM) | MIC [5]: 120 µg/mL (≈ 281 µM)

O=C(COc1ccccc1)N[C@@H]1C(=O)N2C(C(=O)O)=C(COC(=O)c3cccc(C(=O)c4cc(Cl)cc(C(=O)c5ccccc5O)c4O)c3O)CS[C@H]12
MPC [6]: 5.98 µg/mL | MPC [7]: 4.81 µg/mL | MIC [1]: 1.37 µg/mL (≈ 1.8 µM) | MIC [2]: 3.13 µg/mL (≈ 4.12 µM) | MIC [3]: 2.1 µg/mL (≈ 2.77 µM) | MIC [4]: 0.9 µg/mL (≈ 1.19 µM) | MIC [5]: 6.47 µg/mL (≈ 8.52 µM)

COC(=O)c1cccc(Cc2cc(Cl)cc(Cc3ccccc3O)c2O)c1O
MIC [1]: 1.25 µg/mL (≈ 3.13 µM) | MIC [2]: 1.56 µg/mL (≈ 3.91 µM) | MIC [3]: 4.65 µg/mL (≈ 11.7 µM) | MIC [4]: 2.98 µg/mL (≈ 7.47 µM) | MIC [5]: 117 µg/mL (≈ 294 µM)

COC(=O)c1cccc(C(=O)c2cc(Cl)cc(C(=O)c3ccccc3O)c2O)c1O
MIC [1]: 5.78 µg/mL (≈ 13.5 µM) | MIC [2]: 4.3 µg/mL (≈ 10.1 µM) | MIC [3]: 15.3 µg/mL (≈ 35.9 µM) | MIC [4]: 14.7 µg/mL (≈ 34.4 µM) | MIC [5]: 125 µg/mL (≈ 294 µM)

Oc1ccc(Br)cc1Cc1cc(Cl)cc(Cc2cc(Br)ccc2O)c1O
MIC [1]: 39.4 µg/mL (≈ 79 µM) | MIC [2]: 36.7 µg/mL (≈ 73.6 µM) | MIC [3]: 49 µg/mL (≈ 98.2 µM) | MIC [4]: 45 µg/mL (≈ 90.3 µM) | MIC [5]: 115 µg/mL (≈ 231 µM)

CC(=O)Oc1ccc(Br)cc1Cc1cc(Cl)cc(Cc2cc(Br)ccc2OC(C)=O)c1OC(C)=O
MIC [1]: > 145 µg/mL | MIC [2]: > 145 µg/mL | MIC [3]: > 145 µg/mL | MIC [4]: > 145 µg/mL | MIC [5]: > 145 µg/mL

O=C(O)[C@H]1/C(=C/CO)O[C@@H]2CC(=O)N21
MPC [6]: 3 µg/mL | MPC [7]: 0.38 µg/mL

O=C(O)c1cccc(Cc2cc(Cl)cc(Cc3ccccc3O)c2O)c1O
MIC [1]: 0.02 µg/mL (≈ 0.052 µM) | MIC [2]: 0.1 µg/mL (≈ 0.26 µM) | MIC [3]: 0.43 µg/mL (≈ 1.12 µM) | MIC [4]: 0.86 µg/mL (≈ 2.23 µM) | MIC [5]: 1.43 µg/mL (≈ 3.72 µM)

CC(=O)OCC1=C(C(=O)O)N2C(=O)[C@@H](NC(=O)COc3ccccc3)[C@H]2SC1
MPC [6]: 0.97 µg/mL | MPC [7]: 1.35 µg/mL | MIC [1]: > 145 µg/mL | MIC [2]: > 145 µg/mL | MIC [3]: > 145 µg/mL | MIC [4]: 0.7 µg/mL (≈ 1.72 µM) | MIC [5]: > 145 µg/mL

CNC(=O)c1cccc(Cc2cc(Cl)cc(Cc3ccccc3O)c2O)c1O
MIC [1]: 3.28 µg/mL (≈ 8.24 µM) | MIC [2]: 4.7 µg/mL (≈ 11.8 µM) | MIC [3]: 6.63 µg/mL (≈ 16.7 µM) | MIC [4]: 7.35 µg/mL (≈ 18.5 µM) | MIC [5]: 114 µg/mL (≈ 287 µM)

O=C(O)c1cccc(C(=O)c2cc(Cl)cc(C(=O)c3cccc(C(=O)O)c3O)c2O)c1O
MIC [1]: 2.54 µg/mL (≈ 5.56 µM) | MIC [2]: 3.06 µg/mL (≈ 6.7 µM) | MIC [3]: 22.2 µg/mL (≈ 48.6 µM) | MIC [4]: 18.2 µg/mL (≈ 40 µM) | MIC [5]: 19.1 µg/mL (≈ 41.9 µM)

O=C(O)c1cccc(C(=O)c2cc(Cl)cc(C(=O)c3ccccc3O)c2O)c1O
MIC [1]: 0.17 µg/mL (≈ 0.412 µM) | MIC [2]: 0.26 µg/mL (≈ 0.63 µM) | MIC [3]: 0.98 µg/mL (≈ 2.37 µM) | MIC [4]: 3.67 µg/mL (≈ 8.89 µM) | MIC [5]: 3.7 µg/mL (≈ 8.96 µM)

CO/N=C(\C(=O)N[C@@H]1C(=O)N2C(C(=O)O)=C(COC(C)=O)CS[C@H]12)c1csc(N)n1 [CEFOTAXIME]
MPC [6]: 1.03 µg/mL | MPC [7]: 2.72 µg/mL | MIC [1]: 69.9 µg/mL (≈ 153 µM) | MIC [2]: 135 µg/mL (≈ 296 µM) | MIC [3]: 40.6 µg/mL (≈ 89.1 µM) | MIC [4]: 1.7 µg/mL (≈ 3.73 µM) | MIC [5]: > 145 µg/mL

O=C(O)c1cccc(Cc2cc(Cl)cc(Cc3cccc(C(=O)O)c3O)c2O)c1O
MIC [1]: 0.86 µg/mL (≈ 2.01 µM) | MIC [2]: 1.32 µg/mL (≈ 3.08 µM) | MIC [3]: 4.15 µg/mL (≈ 9.68 µM) | MIC [4]: 3.25 µg/mL (≈ 7.58 µM) | MIC [5]: 16.5 µg/mL (≈ 38.5 µM)
